{"data": "Measurements pooled from the literature", "PTGS1": "Prostaglandin G/H synthase 1 (PTGS1, Ovis aries, UniProt P05979)", "BCHE": "Cholinesterase (BCHE, Equus caballus, UniProt P81908)", "AGTR2": "Type-2 angiotensin II receptor (AGTR2, Homo sapiens, UniProt P50052)", "note": "Compare with care: the assays were run in different laboratories."}
{"Structure (SMILES)": "Oc1ccc(-c2ncccc2-c2nc3ccccc3s2)cc1", "target": "PTGS1", "assay": "enzyme activity, inhibitor, absorbance", "conditions": "10 µM", "inhibition [%]": 12.5}
{"Structure (SMILES)": "COc1cc2c(cc1OC)C(=O)N(Cc1ccc3ccccc3n1)C2", "target": "BCHE", "assay": "enzyme activity, inhibitor, Ellman", "conditions": "1 µM", "inhibition [%]": -0.7}
{"Structure (SMILES)": "Cc1ccc(-c2nc3ccccc3s2)c(-c2cccc(O)c2)c1", "target": "PTGS1", "assay": "enzyme activity, inhibitor, absorbance", "conditions": "10 µM", "inhibition [%]": 11.7}
{"Structure (SMILES)": "O=C(Nc1ccc(F)c(C(F)(F)F)c1)Nc1nnc(-c2ccncc2)s1", "target": "RecQ-like DNA helicase BLM (BLM, Homo sapiens, UniProt P54132)", "assay": "enzyme activity, inhibitor", "conditions": "50 µM", "inhibition [%]": 99}
{"Structure (SMILES)": "Cn1cc(-c2cccc(N3CCc4c(sc5c4CC(C)(C)C5)C3=O)c2CO)cc(Nc2ccncn2)c1=O", "target": "Serine/threonine-protein kinase MRCK alpha (CDC42BPA, Homo sapiens, UniProt Q5VT25)", "assay": "enzyme activity, inhibitor", "conditions": "1 µM", "inhibition [%]": 6}
{"Structure (SMILES)": "COc1cc2c(cc1OC)C(=O)N(CC1CCN(Cc3cccnc3)CC1)C2", "target": "BCHE", "assay": "enzyme activity, inhibitor, Ellman", "conditions": "1 µM", "inhibition [%]": 2.7}
{"Structure (SMILES)": "c1ccc(C(NCCNC(c2ccccc2)c2ccccc2)c2ccccc2)cc1", "target": "AGTR2", "assay": "cell-free assay", "conditions": "10 µM", "inhibition [%]": 14}
{"Structure (SMILES)": "CC(C)N1CCC[C@H]1CNC(=O)c1cn(C2CCCC2)c(=O)c2c1c1ccccc1n2C", "target": "Androgen receptor (Ar, Rattus norvegicus, UniProt P15207)", "assay": "ligand displacement, radioligand", "conditions": "10 µM", "inhibition [%]": 11}
{"Structure (SMILES)": "COc1cc2c(cc1OC)C(=O)N(Cc1cccc(N3CCCCC3)n1)C2", "target": "BCHE", "assay": "enzyme activity, inhibitor, Ellman", "conditions": "1 µM", "inhibition [%]": 4.8}
{"Structure (SMILES)": "Cc1ncc(C)n2nc(/C=C/c3nc(N4CCCC4)cc(N4CCOCC4)n3)nc12", "target": "cGMP-inhibited 3',5'-cyclic phosphodiesterase 3B (PDE3B, Homo sapiens, UniProt Q13370)", "assay": "enzyme activity, inhibitor", "conditions": "10 µM", "inhibition [%]": 15}
{"Structure (SMILES)": "Cn1cc(-c2cc(F)cc(N3CCn4c(cc5c4CCCC5)C3=O)c2CO)cc(Nc2ccc(N3CCN(C4COC4)CC3)cn2)c1=O", "target": "Dual specificity mitogen-activated protein kinase kinase 3 (MAP2K3, Homo sapiens, UniProt P46734)", "assay": "enzyme activity, inhibitor", "conditions": "0.1 µM", "inhibition [%]": -12}
{"Structure (SMILES)": "COc1ccc2[nH]cc(CCN3Cc4cc(OC)c(OC)cc4C3=O)c2c1", "target": "BCHE", "assay": "enzyme activity, inhibitor, Ellman", "conditions": "1 µM", "inhibition [%]": 19}
{"Structure (SMILES)": "Cc1ccc(-c2nc3ccccc3s2)c(-c2ccc(O)cc2)c1", "target": "PTGS1", "assay": "enzyme activity, inhibitor, absorbance", "conditions": "10 µM", "inhibition [%]": 8.4}
{"Structure (SMILES)": "C#Cc1n[nH]c2c(-c3cn(C(C)c4ccccn4)c(=O)[nH]c3=O)cc(F)cc12 (stereo not shown)", "target": "Activin receptor type-1B (ACVR1B, Homo sapiens, UniProt P36896)", "assay": "enzyme activity, inhibitor", "conditions": "1 µM", "inhibition [%]": 3.8}
{"Structure (SMILES)": "CN(C)Cc1ccc(-c2nc3ccccc3s2)c(-c2ccc(O)cc2)c1", "target": "PTGS1", "assay": "enzyme activity, inhibitor, absorbance", "conditions": "10 µM", "inhibition [%]": 14.2}
{"Structure (SMILES)": "COc1cc2c(cc1OC)C(=O)N(Cc1ccc(F)nc1)C2", "target": "BCHE", "assay": "enzyme activity, inhibitor, Ellman", "conditions": "1 µM", "inhibition [%]": -6.8}
{"Structure (SMILES)": "NS(=O)(=O)c1ccc(-c2ncccc2-c2nc3ccccc3s2)cc1", "target": "PTGS1", "assay": "enzyme activity, inhibitor, absorbance", "conditions": "10 µM", "inhibition [%]": 0}
{"Structure (SMILES)": "CN(CCN1CCC(OC(=O)Nc2ccccc2-c2ccccc2)CC1)C(=O)c1ccc(CN2CCC(C(N)=O)CC2)cc1", "target": "AGTR2", "assay": "ligand displacement, radioligand", "conditions": "1 µM", "inhibition [%]": -4}
{"Structure (SMILES)": "COc1ccc(-c2ccc(N)cc2-c2nc3ccccc3s2)cc1", "target": "PTGS1", "assay": "enzyme activity, inhibitor, absorbance", "conditions": "10 µM", "inhibition [%]": 65.4}
{"Structure (SMILES)": "COc1cc2c(cc1OC)C(=O)N(Cc1nccc3ccccc13)C2", "target": "BCHE", "assay": "enzyme activity, inhibitor, Ellman", "conditions": "1 µM", "inhibition [%]": 2}
{"Structure (SMILES)": "CS(=O)(=O)c1ccc(-c2ncccc2-c2nc3ccccc3s2)cc1", "target": "PTGS1", "assay": "enzyme activity, inhibitor, absorbance", "conditions": "10 µM", "inhibition [%]": 21.5}
{"Structure (SMILES)": "COc1cc2c(cc1OC)C(=O)N(Cc1ccncc1)C2", "target": "BCHE", "assay": "enzyme activity, inhibitor, Ellman", "conditions": "1 µM", "inhibition [%]": -0.7}
